The nature of experiment [1]: Antioxidant activity assessed as inhibition of xanthine-xanthine oxidase generated superoxide anion radical production by NBT reduction assay. It counts as functional. The essentials:
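Superoxide produced by xanthine/xanthine oxidase. Final reaction contained xanthine 40 μM, xanthine oxidase 0.05 unit/mL, NBT 50 μM (in 20 mM phosphate buffer, pH 7.4) and graded sample concentrations. Incubated 37 °C for 20 min after adding enzyme. Absorbance read at 560 nm against blanks. Values are means of triplicate determinations.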

The test system of experiment [2] is Radical scavenging activity. The experiment can be described thus: Antioxidant activity assessed as DPPH radical scavenging activity after 30 mins. The format is functional. The essentials: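 Test samples at 5−100 μg/mL (120 μL) combined with 30 μL of 0.75 mM DPPH in MeOH, in triplicate. Shaken in the dark at room temperature for 30 min, then absorbance read at 517 nm. Scavenging (%) = (1 − As/A0) × 100. IC50 is the concentration giving 50% DPPH inhibition. Trolox (5−100 μM) served as positive control.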

Take `O=C(/C=C/c1ccc(O)c(O)c1)NCCc1ccc(O)cc1`: the results for the IC50 in experiment [1] and in experiment [2] were 44.1 µM and 47.6 µM, respectively.

Turning to `O=C(CCc1ccc(O)c(O)c1)NCCc1ccc(O)cc1`, the IC50 in experiment [1] was determined as 30.2 µM; in experiment [2] it was 61.2 µM.

As for `COc1cc(/C=C\C(=O)NCC(O)c2ccc(O)cc2)ccc1O` (stereo not given), the 50% inhibitory concentration (IC50) in experiment [1] worked out at 22.2 µM; in experiment [2] it was 61.2 µM.

On to `COc1cc2c(c(OC)c1O)C(c1ccc(O)c(O)c1)C(C(=O)NCCc1ccc(O)cc1)C(C(=O)NCCc1ccc(O)cc1)=C2` (stereo not given), for which the IC50 was determined as 50.1 µM in experiment [1] and 46.5 µM in experiment [2].

For the compound `COc1ccc(/C=C/C(=O)NCCc2ccc(O)cc2)cc1O`, the IC50 in experiment [1] was found to be 48.8 µM; in experiment [2], 67.7 µM.

For the compound `COc1cc(/C=C(/C(=O)NCCCCNC(C)=O)c2cc(O)c(O)cc2CCC(=O)NCCc2ccc(O)cc2)ccc1O`, the values for the IC50 in experiment [1] and in experiment [2] were 56.5 µM and 65.2 µM, respectively.

On to `COc1cc(/C=C(/C(=O)NCCCCNC(C)=O)c2cc(O)c(O)cc2CCC(=O)NCCc2ccc(O)cc2)cc(OC)c1O`, for which the half-inhibitory concentration (IC50) is 52.7 µM in experiment [1] and 64.7 µM in experiment [2].

Take `COc1cc(/C=C(/C(=O)NCCc2ccc(O)cc2)c2cc(O)c(O)cc2CCC(=O)NCCc2ccc(O)cc2)cc(OC)c1O`: the IC50 in experiment [1] is 49.9 µM; in experiment [2], 57.1 µM.

As to `COc1cc([C@H]2Oc3ccc(/C=C/C(=O)NCCc4ccc(O)cc4)cc3O[C@@H]2CO)ccc1O` (relative stereo), the 50% inhibitory concentration (IC50) turned out to be 44.4 µM in experiment [1] and 55.2 µM in experiment [2].

Consider `COc1cc2c(c(OC)c1O)[C@H](c1ccc(O)c(O)c1)[C@@H](C(=O)NCCc1ccc(O)cc1)C(C(=O)NCCCCNC(C)=O)=C2` (relative stereo), for which the IC50 in experiment [1] came out at 58 µM; in experiment [2] it was 67 µM.

As for `COc1cc(O)cc([C@H]2Oc3ccc(/C=C\C(=O)NCCc4ccc(O)cc4)cc3O[C@@H]2C(=O)NCCc2ccc(O)cc2)c1` (relative stereo), the IC50 turned out to be 44.1 µM in experiment [1] and 48.2 µM in experiment [2].

Consider `COc1cc(O)cc([C@H]2Oc3ccc(/C=C/C(=O)NCCc4ccc(O)cc4)cc3O[C@@H]2C(=O)NCCc2ccc(O)cc2)c1` (relative stereo), for which the figures for the IC50 in experiment [1] and in experiment [2] were 46.4 µM and 49.8 µM, respectively.

`COc1cc([C@H]2Oc3ccc(/C=C\C(=O)NCCc4ccc(O)cc4)cc3O[C@@H]2CO)ccc1O` (relative stereo): the IC50 was 49.9 µM in experiment [1] and 54.1 µM in experiment [2].

As to `O=C(/C=C/c1ccc(O)cc1)NCCc1ccc(O)cc1` [N-P-COUMAROYL TYRAMINE], the half-inhibitory concentration (IC50) in experiment [1] came out at 52.6 µM; in experiment [2], 63.5 µM.

Consider `Cc1c(C)c2c(c(C)c1O)CCC(C)(C(=O)O)O2` (stereo not given) [TROLOX], for which the IC50 in experiment [1] turned out to be 27.2 µM; in experiment [2], 33.5 µM.
